Measured values taken from ChEMBL document CHEMBL3414545, “Fused heterocycles bearing bridgehead nitrogen as potent HIV-1 NNRTIs. Part 4: design, synthesis and biological evaluation of novel imidazo[1,2-a]pyrazines” (Eur J Med Chem, 2015).
Counter-ions that a name gives are not always drawn. The source made the active and inactive calls. The calls are words filed in the database; no cut-off is given here.

How the values were obtained:
[1] = molecular target: Human immunodeficiency virus type 1 reverse transcriptase (Human immunodeficiency virus 1, UniProt Q72547); assay: Inhibition of HIV1 reverse transcriptase assessed as reduction in biotin-labeled dUTP incorporation into DNA using poly(A) x oligo(dT)15 as template/primer after 1 hr by ELISA
Procedure, shortened: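 Wild-type HIV-1 RT was assayed with a plate-bound homopolymer poly[A]·oligo[dT]₁₅ template/primer and biotin-dUTP, following the Roche RT kit protocol. Incorporated biotin-dUTP, a measure of RT activity, was quantified by ELISA. Percentage inhibition was calculated by formula, and IC₅₀ is the concentration inhibiting biotin-dUTP incorporation by 50%.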

[2] = Selectivity index, ratio of CC50 for mock-infected human MT4 cells to EC50 for HIV1 RES056 expressing reverse transcriptase K103N/Y181C double mutant; assay type: toxicity, cell-based; conditions: read-out: Selectivity Index
Procedure, shortened: (§1)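 MT-4 cells resuspended at 6 × 10⁵ cells/mL, then infected with 100–300 CCID₅₀ of HIV-1 IIIB or RES056 or left mock-infected. Compound, in serial five-fold dilutions in triplicate wells, was added at the start. Viability was read by MTT after 5 days. EC₅₀ is 50% protection from viral cytopathicity, CC₅₀ is 50% viability loss in mock-infected cells, and SI is CC₅₀/EC₅₀.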

[3] = test system: Human immunodeficiency virus 1; assay: Antiviral activity against HIV1 RES056 expressing reverse transcriptase K103N/Y181C double mutant infected in human MT4 cells assessed as reduction in virus-induced cytopathic effect after 5 days by MTT assay; assay type: functional, organism-based; conditions: Human immunodeficiency virus 1, RES056, MT4, 120 h; procedure, shortened: as §1
[4] = Selectivity index, ratio of CC50 for mock-infected human MT4 cells to EC50 for HIV1 3B infected in human MT4 cells; assay type: toxicity, cell-based; conditions: mock-infected and infected with HIV1 3B, read-out: Selectivity Index; procedure, shortened: as §1
[5] = test system: Human immunodeficiency virus 2; assay: Antiviral activity against HIV2 strain ROD infected in human MT4 cells assessed as reduction in virus-induced cytopathic effect at subtoxic concentration; assay type: functional, organism-based; conditions: ISOLATE ROD
Procedure, shortened: (§2)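 Exponentially growing MT-4 cells were pelleted and resuspended at 6 × 10⁵ cells/mL, then infected with virus stock at 100–300 CCID₅₀. Compounds were added at infection as serial five-fold dilutions in triplicate wells, with untreated infected and mock-infected controls. Viability was read spectrophotometrically by MTT five days post-infection. EC₅₀ is the concentration giving 50% protection from viral cytopathic effect.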

[6] = test system: Human immunodeficiency virus 1; assay: Antiviral activity against HIV1 3B infected in human MT4 cells assessed as reduction in virus-induced cytopathic effect after 5 days by MTT assay; assay type: functional, organism-based; conditions: Human immunodeficiency virus 1, 3B, MT4, 120 h; procedure, shortened: as §2

Compound	IC50 [1] [µM]	selectivity ratio [2]	EC50 [3] [µM]	selectivity ratio [4]	inhibition [5]	EC50 [6] [µM]
Cc1cc(C#N)cc(C)c1Oc1nc(Nc2ccc(C#N)cc2)cn2ccnc12	0.26	1	> 73	≥ 224	inactive	0.32
Cc1cc(C)c(Oc2nc(Nc3ccc([N+](=O)[O-])cc3)cn3ccnc23)c(C)c1	4.7	< 1	> 34	25	inactive	1.3
CC(C)Nc1cccnc1N1CCN(C(=O)c2cc3cc(NS(C)(=O)=O)ccc3[nH]2)CC1 [DELAVIRDINE MESYLATE]		1	> 36	> 67		
Cc1cc(C#N)cc(C)c1Oc1nc(Nc2ccc(CC#N)cc2)cn2ccnc12	0.17	< 1	> 282	15	inactive	19
Cc1ccnc2c1NC(=O)c1cccnc1N2C1CC1 [NEVIRAPINE]			≥ 7.6			
Cc1cc(Br)cc(C)c1Oc1nc(Nc2ccc([N+](=O)[O-])cc2)cn2ccnc12	4.1	< 1	> 28	7	inactive	4
Cc1cc(C)c(Oc2nc(Nc3ccc(CC#N)cc3)cn3ccnc23)c(C)c1	0.36	< 1	> 117	13	inactive	9.2
Cc1cc(C#N)cc(C)c1Oc1nc(Nc2ccc(C#N)cc2)nc2[nH]ccc12						0.0009
Cc1cc(Cl)cc(C)c1Oc1nc(Nc2ccc(C#N)cc2)cn2ccnc12	1.1	< 1	> 34	39	inactive	0.87
Cc1cc(C)c(Oc2nc(Nc3ccc(Cl)cc3)cn3ccnc23)c(C)c1	5.9	< 1	> 12	< 1	inactive	> 12
O=c1[nH]cnc2c1ncn2[C@H]1CC[C@@H](CO)O1 [DIDANOSINE]				> 9		
Cc1cccc(C)c1Oc1nc(Nc2ccc(C#N)cc2)cn2ccnc12	0.82	< 1	> 32	5	inactive	6.5
N#Cc1ccc(Nc2cn3ccnc3c(Oc3c(F)cc(F)cc3F)n2)cc1	0.47	< 1	> 38	5	inactive	7.2
Cc1cc(Cl)cc(C)c1Oc1nc(Nc2ccc([N+](=O)[O-])cc2)cn2ccnc12	1.3	< 1	> 33	7	inactive	4.6
Cc1cc(C#N)cc(C)c1Oc1nc(Nc2ccc([N+](=O)[O-])cc2)cn2ccnc12	14	< 1	> 29	13	inactive	2.3
O=[N+]([O-])c1ccc(Nc2cn3ccnc3c(Oc3c(F)cc(F)cc3F)n2)cc1	11	< 1	> 28	< 1	inactive	> 28
Cc1cccc(C)c1Oc1nc(Nc2ccc(Cl)cc2)cn2ccnc12	15	< 1	> 57	< 1	inactive	> 57
Nc1ccn([C@@H]2CS[C@H](CO)O2)c(=O)n1 [LAMIVUDINE]				> 39		
Cc1cc(Br)cc(C)c1Oc1nc(Nc2ccc(C#N)cc2)cn2ccnc12	0.41	< 1	> 28	28	inactive	0.98
Cc1cccc(C)c1Oc1nc(Nc2ccc([N+](=O)[O-])cc2)cn2ccnc12	334			< 1	inactive	> 5.3
Cc1cn([C@H]2C[C@H](N=[N+]=[N-])[C@@H](CO)O2)c(=O)[nH]c1=O [ZIDOVUDINE]		> 9150	0.01	> 13100		
Cc1cc(C#N)cc(C)c1Oc1nc(Nc2ccc(Cl)cc2)cn2ccnc12	5.5			< 1	inactive	> 13
Cc1cc(C#N)cc(C)c1Oc1nc(Nc2ccc(C#N)cc2)nc(N)c1Br [ETRAVIRINE]			0.02			0.004
Cc1cccc(C)c1Oc1nc(Nc2ccc(CC#N)cc2)cn2ccnc12	5.7	< 1	> 156	< 1	inactive	> 156
Cc1cc(C)c(Oc2nc(Nc3ccc(C#N)cc3)cn3ccnc23)c(C)c1	0.4	< 1	> 33	126	inactive	0.26
